ChEMBL document CHEMBL1151431, “Role of lon, an ATP-dependent protease homolog, in resistance of Pseudomonas aeruginosa to ciprofloxacin” (2007)
Converted amounts (≈) assume the structure as drawn. The source made the active and inactive calls. No cut-off for these calls is given here.

Key:
[1] = system: Pseudomonas aeruginosa; assay: Antimicrobial activity in 0.01 ug/ml pretreated Pseudomonas aeruginosa PAO1 H103 at 2 times MIC after overnight incubation by adaptive resistance assay; assay type: functional, organism-based
In short: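 Modified time-kill with PAO1 H103 grown to mid-log (OD600 0.5–0.6) in LB at 37°C with or without ciprofloxacin 0.01 or 0.03 µg/ml. Cells were pelleted, washed in prewarmed PBS pH 7.4, resuspended in prewarmed LB with ciprofloxacin 0.2 µg/ml (2× MIC) and shaken at 37°C. Samples taken every 15–20 min for 2 h and plated on LB agar for overnight CFU counts at 37°C. Four independent experiments.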

[2] = system: Pseudomonas aeruginosa; assay: Antibacterial activity against wild type Pseudomonas aeruginosa PAO1 H103 after 24 hrs by broth microdilution technique; assay type: functional
In short: (§1)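 Broth microdilution MIC with P. aeruginosa PAO1 H103 (wild type), Tn5-lux insertion mutants or complemented strain. Overnight LB cultures grown at 37°C with agitation, diluted 1:1,000 in LB. Antimicrobials made fresh daily. Growth scored after 24 h at 37°C. Four independent repeats; mode reported.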

[3] = system: Pseudomonas aeruginosa; assay: Antibacterial activity against 31_C9 allele containing Pseudomonas aeruginosa PAO1 H1104 mutant strain with lon::lux mutation after 24 hrs by broth microdilution technique; assay type: functional; in short: as §1
[4] = system: Pseudomonas aeruginosa; assay: Antibacterial activity against 74_D9 allele containing Pseudomonas aeruginosa PAO1 H1105 mutant strain with lon::lux mutation after 24 hrs by broth microdilution technique; assay type: functional; in short: as §1
[5] = system: Pseudomonas aeruginosa; assay: Antibacterial activity against 24_A2 allele containing Pseudomonas aeruginosa PAO1 H1106 mutant strain with lon::lux mutation after 24 hrs by broth microdilution technique; assay type: functional; in short: as §1
[6] = system: Pseudomonas aeruginosa; assay: Antibacterial activity against 69_C12 allele containing Pseudomonas aeruginosa PAO1 H1109 mutant strain with recA::lux mutation after 24 hrs by broth microdilution technique; assay type: functional; in short: as §1
[7] = system: Pseudomonas aeruginosa; assay: Antibacterial activity against 6_G1 allele containing Pseudomonas aeruginosa PAO1 H1121 mutant strain with PA4961::lux mutation after 24 hrs by broth microdilution technique; assay type: functional; in short: as §1
[8] = system: Pseudomonas aeruginosa; assay: Antibacterial activity against 53_F11 allele containing Pseudomonas aeruginosa PAO1 H1124 mutant strain with PA5279::lux mutation after 24 hrs by broth microdilution technique; assay type: functional; in short: as §1
[9] = system: Pseudomonas aeruginosa; assay: Antibacterial activity against 16_G12 allele containing Pseudomonas aeruginosa PAO1 H1125 mutant strain with recG::lux mutation after 24 hrs by broth microdilution technique; assay type: functional; in short: as §1
[10] = system: Pseudomonas aeruginosa; assay: Antibacterial activity against Pseudomonas aeruginosa PAO1 H1105/lon+c mutant strain with lon::lux/lon+ mutation after 24 hrs by broth microdilution technique; assay type: functional; in short: as §1
[11] = system: Pseudomonas aeruginosa; assay: Antibacterial activity against 70_H3 allele containing Pseudomonas aeruginosa PAO1 H1129 mutant strain with rnt::lux mutation after 24 hrs by broth microdilution technique; assay type: functional; in short: as §1
[12] = system: Pseudomonas aeruginosa; assay: Antibacterial activity against 63_H5 allele containing Pseudomonas aeruginosa PAO1 H1133 mutant strain with nfxB::lux mutation after 24 hrs by broth microdilution technique; assay type: functional; in short: as §1
[13] = system: Pseudomonas aeruginosa; assay: Antibacterial activity against 75_F11 allele containing Pseudomonas aeruginosa PAO1 H1136 mutant strain with PA5455::lux mutation after 24 hrs by broth microdilution technique; assay type: functional; in short: as §1
[14] = system: Pseudomonas aeruginosa; assay: Increase in lon gene expression in Pseudomonas aeruginosa PAO1 H1105 mutant strain with lon::lux mutation assessed as incese in lon::lux fusion at 0.3 times MIC by luminescence assay relative to control; assay type: functional, organism-based
[15] = system: Pseudomonas aeruginosa; assay: Drug resistance in Pseudomonas aeruginosa PAO1 H1105 assessed as survivality at 0.0075 ug/ml after overnight incubation by adaptive resistance assay; assay type: functional, organism-based
[16] = system: Pseudomonas aeruginosa; assay: Effect on morphological change in Pseudomonas aeruginosa PAO1 H1105 assessed as elongation in cell length at 0.03 ug/ml by Grams staining-based light microscopy; assay type: functional, organism-based
[17] = system: Pseudomonas aeruginosa; assay: Antibacterial activity against 31_C9 allele containing Pseudomonas aeruginosa PAO1 H1104 mutant strain with lon::lux mutation assessed as fold decrease in MIC after 24 hrs by broth microdilution technique relative to wild type; assay type: functional; in short: as §1
[18] = system: Pseudomonas aeruginosa; assay: Antibacterial activity against 74_D9 allele containing Pseudomonas aeruginosa PAO1 H1105 mutant strain with lon::lux mutation assessed as fold decrease in MIC after 24 hrs by broth microdilution technique relative to wild type; assay type: functional; in short: as §1
[19] = system: Pseudomonas aeruginosa; assay: Antibacterial activity against 24_A2 allele containing Pseudomonas aeruginosa PAO1 H1106 mutant strain with lon::lux mutation assessed as fold decrease in MIC after 24 hrs by broth microdilution technique relative to wild type; assay type: functional; in short: as §1
[20] = system: Pseudomonas aeruginosa; assay: Antibacterial activity against Pseudomonas aeruginosa PAO1 H1105/lon+ mutant strain with lon::lux mutation assessed as fold decrease in MIC after 24 hrs by broth microdilution technique relative to wild type; assay type: functional; in short: as §1
[21] = system: Pseudomonas aeruginosa; assay: Effect on morphological change in Pseudomonas aeruginosa PAO1 H1105/lon+ assessed as elongation in cell length at 0.03 ug/ml by Grams staining-based light microscopy
[22] = system: Pseudomonas aeruginosa; assay: Effect on morphological change in Pseudomonas aeruginosa PAO1 H1105/lon+ assessed as restoration of cell division at 0.03 ug/ml by Grams staining-based light microscopy

Compound	MIC ([2]; PAO1 H103, 24 h)	MIC ([3]; PAO1 H1104, 24 h)	MIC ([4]; PAO1 H1105, 24 h)	MIC ([5]; PAO1 H1106, 24 h)	MIC ([6]; PAO1 H1109, 24 h)	MIC ([7]; PAO1 H1121, 24 h)	MIC ([8]; PAO1 H1124, 24 h)	MIC ([9]; PAO1 H1125, 24 h)	MIC [10]	MIC ([11]; PAO1 H1129, 24 h)	MIC ([12]; PAO1 H1133, 24 h)	MIC ([13]; PAO1 H1136, 24 h)	fold change (FC) [17]	fold change (FC) [18]	fold change (FC) [19]	fold change (FC) [20]	other results
O=C(O)c1cn(C2CC2)c2cc(N3CCNCC3)c(F)cc2c1=O [CIPROFLOXACIN]	0.1 µg/mL (≈ 0.302 µM)	0.025 µg/mL (≈ 0.0754 µM)	0.025 µg/mL (≈ 0.0754 µM)	0.025 µg/mL (≈ 0.0754 µM)	0.05 µg/mL (≈ 0.151 µM)	0.05 µg/mL (≈ 0.151 µM)	0.05 µg/mL (≈ 0.151 µM)	0.025 µg/mL	0.1 µg/mL (≈ 0.302 µM)	0.4 µg/mL (≈ 1.21 µM)	0.8 µg/mL (≈ 2.41 µM)	0.4 µg/mL (≈ 1.21 µM)	4	4	4	1	Activity [1]: inactive; Activity [14]: Active; Activity [15]: inactive; Activity [16]: inactive; Activity [21]: inactive; Activity [22]: Active
C[C@@H](O)[C@H]1C(=O)N2C(C(=O)O)=C(SCCNC=N)C[C@H]12 [IMIPENEM ANHYDROUS]	1 µg/mL (≈ 3.34 µM)	1 µg/mL (≈ 3.34 µM)	1 µg/mL (≈ 3.34 µM)	1 µg/mL (≈ 3.34 µM)	1 µg/mL (≈ 3.34 µM)	1 µg/mL (≈ 3.34 µM)	1 µg/mL (≈ 3.34 µM)	1 µg/mL	1 µg/mL (≈ 3.34 µM)	1 µg/mL (≈ 3.34 µM)	1 µg/mL (≈ 3.34 µM)	1 µg/mL (≈ 3.34 µM)					
CCn1cc(C(=O)O)c(=O)c2ccc(C)nc21 [NALIDIXIC ACID]	256 µg/mL (≈ 1100 µM)	128 µg/mL (≈ 551 µM)	128 µg/mL (≈ 551 µM)	128 µg/mL (≈ 551 µM)	256 µg/mL (≈ 1100 µM)	128 µg/mL (≈ 551 µM)	128 µg/mL (≈ 551 µM)	128 µg/mL	256 µg/mL (≈ 1100 µM)	512 µg/mL (≈ 2200 µM)	512 µg/mL (≈ 2200 µM)	512 µg/mL (≈ 2200 µM)	2	2	2	1	
CCn1cc(C(=O)O)c(=O)c2cc(F)c(N3CCNCC3)cc21 [NORFLOXACIN]	0.3 µg/mL (≈ 0.939 µM)	0.15 µg/mL (≈ 0.47 µM)	0.075 µg/mL (≈ 0.235 µM)	0.15 µg/mL (≈ 0.47 µM)	0.075 µg/mL (≈ 0.235 µM)	0.075 µg/mL (≈ 0.235 µM)	0.15 µg/mL (≈ 0.47 µM)	0.15 µg/mL	0.3 µg/mL (≈ 0.939 µM)	> 0.6 µg/mL	> 0.6 µg/mL	> 0.6 µg/mL	2	4	2	1	
GENTAMICIN																	MIC [2]: 2 µg/mL; MIC [3]: 2 µg/mL; MIC [4]: 2 µg/mL; MIC [5]: 2 µg/mL; MIC [6]: 2 µg/mL; MIC [7]: 2 µg/mL; MIC [8]: 2 µg/mL; MIC [9]: 2 µM; MIC [11]: 2 µg/mL; MIC [12]: 2 µg/mL; MIC [13]: 2 µg/mL
